Experimental data of several laboratories.
Each line is one published result; the experiments were not run side by side.
MARK1: Serine/threonine-protein kinase MARK1 (MARK1, Homo sapiens, UniProt Q9P0L2)
SIRT3: NAD-dependent protein deacetylase sirtuin-3, mitochondrial (SIRT3, Homo sapiens, UniProt Q9NTG7)
PTGS1: Prostaglandin G/H synthase 1 (PTGS1, Ovis aries, UniProt P05979)

SMILES | target | test | conditions | measurement | result
Cc1nn(CC(F)(F)F)cc1Nc1nccc(NCCCNC(=O)C2CCC2)n1 | MARK1 | enzyme activity, inhibitor, radiometric | 1 µM | remaining activity | 108%
Cc1ccc(C(=O)Nc2ccc(CN3CCN(C)CC3)c(C(F)(F)F)c2)cc1C#Cc1cnc2cccnn12 | Mitogen-activated protein kinase kinase kinase 6 (MAP3K6, Homo sapiens, UniProt O95382) | enzyme activity, inhibitor | 23.5 nM | remaining activity | 79%
CCCCCc1cc(=O)c2cc(Cl)cc(Br)c2o1 | SIRT3 | enzyme activity, inhibitor, fluorescence | 200 µM | inhibition | 4.5%
CCCCCCNC(=O)c1ccccc1SC(C)=O | PTGS1 | enzyme activity, inhibitor |  | kinact | 0.00035 s⁻¹
NS(=O)(=O)c1ccc(Nc2nc(-c3ccc(F)cc3)c3ccccc3n2)cc1 | Peregrin (BRPF1, Homo sapiens, UniProt P55201) | binding, competition with immobilised ligand | 1 µM | remaining binding | 76%
C[S+]([O-])c1ccc(-c2nc(-c3ccncc3)c(-c3ccc(F)cc3)[nH]2)cc1 (centres unmarked) | Transcription initiation factor TFIID subunit 1, BD1 (TAF1, Homo sapiens, UniProt P21675) | thermal stability, DSF | 10 µM | ΔTm | -0.19 °C
Cc1cc2c(cc1N1C(=O)c3cccc4c(Cl)ccc(c34)C1=O)n(C)c(=O)n2C | Bromodomain adjacent to zinc finger domain protein 2B, bromodomain (BAZ2B, Homo sapiens, UniProt Q9UIF8) | thermal stability, DSF | 10 µM | ΔTm | 0.6 °C
Cc1nn(CC(F)(F)F)cc1Nc1ncc(C2CC2)c(NCCc2c[nH]cn2)n1 | Mitogen-activated protein kinase kinase kinase 9 (MAP3K9, Homo sapiens, UniProt P80192) | enzyme activity, inhibitor, radiometric | 1 µM | remaining activity | 72%
CCCCC#CCNC(=O)c1ccccc1SC(C)=O | PTGS1 | enzyme activity, inhibitor |  | kinact | 0.000367 s⁻¹
Cc1cnc(Nc2ccc(OCCN3CCCC3)cc2)nc1Nc1cccc(S(=O)(=O)NC(C)(C)C)c1 | Transcription initiation factor TFIID subunit 1-like, BD2 (TAF1L, Homo sapiens, UniProt Q8IZX4) | thermal stability, DSF | 10 µM | ΔTm | 0.91 °C
Cc1nn(CC(F)(F)F)cc1Nc1ncc(C2CC2)c(NCCCNC(=O)C2CCC2)n1 | MARK1 | enzyme activity, inhibitor, radiometric | 1 µM | remaining activity | 79%
Oc1ccc(-c2nc(-c3ccncc3)c(-c3ccc(F)cc3)[nH]2)cc1 | Transcription initiation factor TFIID subunit 1-like, BD1 (TAF1L, Homo sapiens, UniProt Q8IZX4) | thermal stability, DSF | 10 µM | ΔTm | 0.17 °C
Oc1cccc(Nc2nc(-c3ccc(F)cc3F)cs2)c1 | Type-2 angiotensin II receptor (AGTR2, Homo sapiens, UniProt P50052) | cell-free assay | 10 µM | inhibition | -5.6%
CCCCC[C@@H]1CC(=O)c2cc(Cl)cc(Br)c2O1 | SIRT3 | enzyme activity, inhibitor, fluorescence | 200 µM | inhibition | 3.9%
CCCOc1ccc(OC)c(F)c1C(=O)c1ccc(C(=O)N[C@@H]2CNC[C@H]2NC(=O)c2ccc3[nH]ncc3c2)cc1 | Serine/threonine-protein kinase MRCK alpha (CDC42BPA, Homo sapiens, UniProt Q5VT25) | enzyme activity, inhibitor | 50 nM | remaining activity | 83%
COc1cc(Cl)c(C(=O)N[C@@H](CN[C@H]2CC[C@@H](N)CC2)Cc2ccc(C#N)cc2)cc1-c1ccc(CN[C@H](C)c2ccc(C)cc2)o1 | Transcription initiation factor TFIID subunit 1-like (TAF1L, Homo sapiens, UniProt Q8IZX4) | enzyme activity, inhibitor | 1 µM | remaining activity | 96%
CCCCCC1CC(=O)c2cc(C)cc(C)c2O1 (centres unmarked) | SIRT3 | enzyme activity, inhibitor, fluorescence | 200 µM | inhibition | 2.4%
